Calls of active or inactive are those of the source. The rule behind the calls is not given here.
What was measured:
[1] = test system: Mus musculus; experiment: Observation of behavior in mice following 30 mg/kg i.p. administration; No significant change.; type: functional, organism-based; design: dose 30 mg/kg
[2] = test system: HL-60; experiment: Inhibitory concentration against interleukin-1 beta production in HL-60 cells stimulated with lipopolysaccharide (LPS).; type: functional, cell-based; conditions: Homo sapiens
Outline: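 IC50 obtained by comparing IL-1β yield with an untreated control to which no test compound was added.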

[3] = test system: Mus musculus; experiment: Observation of behavior in mice after ip administration at the dose of 30 mg/kg; Depression of spontaneous locomotor activity; type: functional, organism-based; design: dose 30 mg/kg
[4] = test system: Mus musculus; experiment: Observation of behavior in mice after ip administration at the dose of 30 mg/kg; Weak sedation; type: functional, organism-based; design: dose 30 mg/kg
[5] = organism: Mus musculus; experiment: Number of dead mice/total number of mice used; 6/8; type: ADME, organism-based; conditions: in vivo
[6] = test system: Mus musculus; experiment: Observation of behavior in mice after ip administration at the dose of 30 mg/kg; symptoms were tremor, dyspnea, difficulty in walking and death; type: functional, organism-based; design: dose 30 mg/kg

SMILES | IC50 [2] [µM] | Symptoms [1] | further results
COc1ccc(-c2cc(Nc3cc(OC)c(OC)c(OC)c3)nnc2-c2ccc(OC)cc2)cc1 | > 100 | No significant change | 
COc1ccc(-c2cc(Oc3ccc([N+](=O)[O-])cc3)nnc2-c2ccc(OC)cc2)cc1 | 0.63 | No significant change | 
COc1ccc(-c2cc(Oc3cccc([N+](=O)[O-])c3)nnc2-c2ccc(OC)cc2)cc1 | 2.36 | No significant change | 
COc1ccc(-c2cc(Oc3cc(F)cc(F)c3)nnc2-c2ccc(OC)cc2)cc1 | 1.38 | No significant change | 
COc1ccc(-c2ncc(C#N)nc2-c2ccc(OC)cc2)cc1 | 6.6 |  | Symptoms [4]: Weak sedation
COc1ccc(-c2cc(Oc3ccc(C#N)cc3)nnc2-c2ccc(OC)cc2)cc1 | > 100 | No significant change | 
COc1ccc(-c2cc(Oc3ccc(Cl)cc3Cl)nnc2-c2ccc(OC)cc2)cc1 | 2.54 | No significant change | 
COc1ccc(-c2cnc(C#N)nc2-c2ccc(OC)cc2)cc1 | 2.88 | No significant change | 
COc1ccc(-c2cc(NCc3ccccc3)nnc2-c2ccc(OC)cc2)cc1 | > 100 |  | 
COc1ccc(-c2cc(Sc3ccc(F)cc3F)nnc2-c2ccc(OC)cc2)cc1 | 1.87 |  | Symptoms [4]: Weak sedation
COc1ccc(-c2cc(Oc3ccncc3)nnc2-c2ccc(OC)cc2)cc1 | 1.24 | No significant change | 
COc1ccc(-c2cc(-c3ccccc3)nnc2-c2ccc(OC)cc2)cc1 | 2.81 | No significant change | 
COc1ccc(-c2cc(Oc3ccc(F)cc3F)nnc2-c2ccc(OC)cc2)cc1 | 2.32 |  | Symptoms [3]: Depression of spontaneous locomotor activity
COc1ccc(-c2cc(C#N)nnc2-c2ccc(OC)cc2)cc1 | 0.09 |  | Activity [5]: 6; Symptoms [6]: Tremor, dyspnea, difficulty in walking and death
CCCN(c1cc(-c2ccc(OC)cc2)c(-c2ccc(OC)cc2)nn1)c1ccc(F)cc1F | 3.16 | No significant change | 
COc1ccc(-c2cc(Sc3ccccc3)nnc2-c2ccc(OC)cc2)cc1 | 20.5 | No significant change | 
COc1ccc(-c2cc(Nc3ccc(F)cc3F)nnc2-c2ccc(OC)cc2)cc1 | 1.92 | No significant change | 
C[C@]12C=CC(=O)C=C1CCC1[C@@H]2[C@@H](O)C[C@@]2(C)[C@H]1CC[C@]2(O)C(=O)CO (single isomer, unassigned) [PREDNISOLONE] | 0.76 | inactive | 

The next lines start with results.

IC50 [2] [µM] | SMILES | Symptoms [1] | further results
0.04 | COc1ccc(-c2cc(Oc3c(F)c(F)c(F)c(F)c3F)nnc2-c2ccc(OC)cc2)cc1 |  | Symptoms [3]: Depression of spontaneous locomotor activity
0.18 | COc1ccc(-c2cc(Oc3cc(F)ccc3F)nnc2-c2ccc(OC)cc2)cc1 |  | 
0.35 | COc1ccc(-c2cc(Oc3c(F)cccc3F)nnc2-c2ccc(OC)cc2)cc1 | No significant change | 
0.12 | COc1ccc(-c2cc(Oc3cccc(F)c3F)nnc2-c2ccc(OC)cc2)cc1 | No significant change | 
0.15 | COc1ccc(-c2cc(Oc3ccccc3C#N)nnc2-c2ccc(OC)cc2)cc1 | No significant change | 
0.46 | COc1ccc(-c2cc(Oc3ccc(F)c(F)c3)nnc2-c2ccc(OC)cc2)cc1 |  | 
0.45 | COc1ccc(Oc2cc(-c3ccc(OC)cc3)c(-c3ccc(OC)cc3)nn2)cc1 |  | 
0.1 | COc1ccc(-c2cc(Oc3ccccc3)nnc2-c2ccc(OC)cc2)cc1 | No significant change | 
0.19 | COc1ccc(-c2cc(Oc3c(F)c(F)cc(F)c3F)nnc2-c2ccc(OC)cc2)cc1 | No significant change | 
0.16 | COc1ccc(-c2cc(Oc3cccc(C#N)c3)nnc2-c2ccc(OC)cc2)cc1 |  | 
0.2 | COc1ccc(-c2cc(Sc3cc(Cl)c(Cl)c(Cl)c3)nnc2-c2ccc(OC)cc2)cc1 | No significant change | 

From ChEMBL document CHEMBL1133942, “Synthesis and bioactivities of novel pyridazine derivatives: inhibitors of interleukin-1 beta (IL-1beta) production” (Bioorg Med Chem Lett, 2001)
